Inconclusive results are not listed.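 The calls were made as follows, unless noted: active = viability increase at or above a cutoff of the median across tested compounds plus 3 SD (cut at about 8.5% in these data, passing the limit was not always enough); inconclusive = some gains above the cutoff, reason not given; inactive = the rest.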
Legend:
[1] = OD615 S. cerevisiae growth inhibition, permissive medium, pilot counter-assay, permissive growth control for S. cerevisiae lifespan shortening project (AID 705;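 active = growth inhibition above 25% in both replicates, a cutoff set 3 SD above the mean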); settings: OD615, 24 h, at 10 µM, hits give high values
In short: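 Material: engineered DeaD yeast; compound dosing: one dose 10 µM, DMSO 0.25% final; measure: yeast growth inhibition indicated by reduced 24 h OD615; detection: OD615 turbidity read; incubation: cells pre-grown 4 h, then 24 h compound exposure, 30 °C humidified; medium: permissive synthetic complete medium with raffinose and galactose carbon sources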

[2] = Restrictive medium S. cerevisiae growth inhibition, OD615, pilot screen of yeast lifespan reduction project, restrictive growth control (AID 706;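 active = growth inhibition above a set limit, 3 SD over mean compound inhibition, in both replicates, cut at about 43% in these data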;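 also: modified DeaD lifespan yeast strain shifted to restrictive glucose medium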); settings: OD615, 48 h, at 10 µM, hits give high values
In short: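 material = engineered S. cerevisiae DeaD strain | medium = glucose-based CSMM-D restrictive medium | times = 4 h pre-incubation, 48 h exposure at 30 °C | technique = OD615 absorbance reading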

[3] = viability gain of MRP-1-high H69AR cells under doxorubicin, pilot screen, MRP-1 activator project, CellTiter-Glo, duplicate (AID 807); settings: H69AR viability with doxorubicin, CellTiter-Glo luminescence; at 10 µM; hits give high values;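 also: compound pretreatment 18-22 h then 72 h combined with doxorubicin; 0% = doxorubicin alone and 100% = vehicle without doxorubicin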
[4] = growth suppression of beta-catenin knockout HCT116, pilot screen, human colon tumor cells (AID 823;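 active = cell viability at or below a set limit in both duplicate runs, the limit being the all-compound median minus 4 SD, cut at about 23% in these data, passing the limit was not always enough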;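 also: 0% = wells killed by 20 µM Hyamine and 100% = untreated DMSO cell wells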); settings: CellTiter-Glo, 60 h, at 10 µM, hits give low values
[5] = growth suppression of PTEN-deleted HCT116, pilot screen, cell-based, HCT116 clonal line, CellTiter-Glo (AID 824;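 active = viability at or below 27.92% in each of two runs, the all-compound median minus 4 SD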;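 also: 0% = 20 µM Hyamine control and 100% = vehicle cell control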); settings: 60 h, at 10 µM, hits give low values
[6] = inhibitors of the yeast RAM network, pilot screen, dse1pr::URA3 reporter, 5-FOA selection (AID 869;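 active = inhibition over a set limit, the all-compound mean plus 3 SD, in both replicate runs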;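 also: 0% = DMSO wells with no growth and 100% = 10 µM 1-NA-PP1 with full growth; RAM network block rescues cells from 5-FOA so hits raise OD615 growth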); settings: S. cerevisiae dse1pr::URA3 5-FOA growth, OD615, 2 d; at 10 µM; hits give high values; strain carries analog-sensitive mutant Cbk1 kinase
[7] = RAM signaling pathway blockade in yeast – S. cerevisiae, Pdr1DBD-CYC8 efflux-inhibited sensitized strain, primary screen (AID 1298;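 active = RAM network inhibition above 8.4% in each of two replicates, 3 SD over the compound average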;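 also: 0% = DMSO untreated cells without growth and 100% = 10 µM 1-NA-PP1 full growth; higher means more yeast growth rescued from 5-FOA killing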); settings: S. cerevisiae cbk1-as DSE1-URA3 strain, 5-FOA growth OD615, 2 d; at 50 µM; hits give high values

Cc1ccc(F)c(NC=C2C(=O)OC(C)(C)OC2=O)c1
inactive: growth inhibition [1] -10.2% | growth inhibition [2] -7.67% | viability increase [3] 0.97% | viability [4] 87.9% | viability [5] 92.8% | inhibition [6] 2.53% | RAM network inhibition [7] 2.44%

COc1ccc(N(CC(=O)Nc2ccc3c(c2)OCO3)S(=O)(=O)c2ccccc2)c(OC)c1
inactive: growth inhibition [1] -7.79% | growth inhibition [2] -13.1% | viability increase [3] -2.07% | viability [4] 71.8% | viability [5] 75.6% | inhibition [6] 2.93% | RAM network inhibition [7] 9.79%

COc1ccc(N(C)C(=O)c2ccc3snnc3c2)cc1
inactive: growth inhibition [1] 4.09% | growth inhibition [2] -8.11% | viability increase [3] -1.56% | viability [4] 105% | viability [5] 94.3% | inhibition [6] 2.6% | RAM network inhibition [7] 0.05%

COc1ccc(-c2nc(CS(=O)CC(=O)NCC3CCCO3)c(C)o2)cc1 (stereo unspecified)
inactive: growth inhibition [1] -7.51% | growth inhibition [2] 15.5% | viability increase [3] -2.38% | viability [4] 97.8% | viability [5] 102% | inhibition [6] -0.795% | RAM network inhibition [7] 4.03%

O=C(Nc1ccc2c(c1)OCO2)C1COc2ccccc2O1 (stereo unspecified)
inactive: growth inhibition [1] -13.5% | growth inhibition [2] -5.98% | viability increase [3] -3.15% | viability [4] 91.9% | viability [5] 99.8% | inhibition [6] 2.16% | RAM network inhibition [7] 3.35%

COc1ccc(-c2nc(C(N)=O)c3[nH]c(=O)n(-c4ccccc4OC)c3n2)c(OC)c1
inactive: growth inhibition [1] -0.775% | growth inhibition [2] 4.02% | viability increase [3] -4.59% | viability [4] 74.1% | viability [5] 63.2% | inhibition [6] 0.63% | RAM network inhibition [7] 0.1%

Cc1noc(C)c1S(=O)(=O)NC1CCN(Cc2ccccc2)CC1
inactive: growth inhibition [1] -12.1% | growth inhibition [2] -2.23% | viability increase [3] -0.68% | viability [4] 95.8% | viability [5] 94.1% | inhibition [6] 3.14% | RAM network inhibition [7] 4.49%

Cc1c(C)n(C(=O)CSc2nncn2C)c2ccccc12
inactive: growth inhibition [1] 3.06% | growth inhibition [2] 12.8% | viability increase [3] -2.73% | viability [4] 93.2% | viability [5] 98.1% | inhibition [6] 0.94% | RAM network inhibition [7] 3%

Cc1cc(N2C(=O)C3C4c5ccccc5C(c5ccccc54)C3C2=O)no1 (stereo unspecified)
inactive: growth inhibition [1] -9.23% | growth inhibition [2] -12.7% | viability increase [3] -2.14% | viability [4] 80.2% | viability [5] 90.7% | inhibition [6] 0.02% | RAM network inhibition [7] 5.19%

O=C(c1ccc(CN2CCc3ccccc3C2)cc1)N1CCCCC1
inactive: growth inhibition [1] 4.87% | growth inhibition [2] 3.72% | viability increase [3] -2.43% | viability [4] 94.2% | viability [5] 93.9% | inhibition [6] 3.59% | RAM network inhibition [7] 4.9%

C=CCOC(=O)C1=C(C)N(C)C(=O)NC1c1cc2c(cc1Br)OCO2 (stereo unspecified)
inactive: growth inhibition [1] 0.155% | growth inhibition [2] -0.035% | viability increase [3] -1.27% | viability [4] 88.1% | viability [5] 91.8% | inhibition [6] 1.38% | RAM network inhibition [7] 5.32%

O=C(O)c1cnn2c1NC(c1cccs1)CC2C(F)(F)F (stereo unspecified)
inactive: growth inhibition [1] -22.6% | growth inhibition [2] -21.6% | viability increase [3] 0.98% | viability [4] 96.8% | viability [5] 104% | inhibition [6] 1.5% | RAM network inhibition [7] 4.4%

CCOc1cccc(NC(=O)Cc2cccs2)c1
inactive: growth inhibition [1] -8.74% | growth inhibition [2] -0.895% | viability increase [3] -1.86% | viability [4] 94.1% | viability [5] 84.6% | inhibition [6] 1.06% | RAM network inhibition [7] 4.72%

CNc1nc(C)nc(-c2ccccc2O)n1
inactive: growth inhibition [1] -3.62% | growth inhibition [2] 7.31% | viability increase [3] -0.19% | viability [4] 98.5% | viability [5] 92.8% | inhibition [6] 0.84% | RAM network inhibition [7] 4.49%

COc1cccc(C2CC(c3cccc(Br)c3)n3nc(N)nc3N2)c1 (stereo unspecified)
inactive: growth inhibition [1] 2.54% | growth inhibition [2] 4.69% | viability increase [3] -0.49% | viability [4] 96.7% | viability [5] 90.3% | inhibition [6] 0.475% | RAM network inhibition [7] 5.95%

O/N=C1/CCc2cccc3cccc1c23
inactive: growth inhibition [1] -11.1% | growth inhibition [2] 0.79% | viability increase [3] -3.93% | viability [4] 96.1% | viability [5] 103% | inhibition [6] 2.06% | RAM network inhibition [7] -0.11%

CC1CCN(C(=O)CSc2nnc(Cn3c(=O)sc4ccccc43)n2C)CC1
inactive: growth inhibition [1] -3.65% | growth inhibition [2] -5% | viability increase [3] -0.3% | viability [4] 121% | viability [5] 112% | inhibition [6] 0.075% | RAM network inhibition [7] 3.13%

Cc1ccc(C(C(=O)NC2CCCCC2)N2CCCC2)cc1 (stereo unspecified)
inactive: growth inhibition [1] -4.08% | growth inhibition [2] -8.76% | viability increase [3] -3.02% | viability [4] 88.9% | viability [5] 93% | inhibition [6] 0.835% | RAM network inhibition [7] 8.97%
